Measurements from different studies.
Protocols differ between the studies behind these lines.
Target: Serine/threonine-protein kinase ULK2 (ULK2, Homo sapiens, UniProt Q8IYT8)
One construct used (Q8IYT8 1-1036): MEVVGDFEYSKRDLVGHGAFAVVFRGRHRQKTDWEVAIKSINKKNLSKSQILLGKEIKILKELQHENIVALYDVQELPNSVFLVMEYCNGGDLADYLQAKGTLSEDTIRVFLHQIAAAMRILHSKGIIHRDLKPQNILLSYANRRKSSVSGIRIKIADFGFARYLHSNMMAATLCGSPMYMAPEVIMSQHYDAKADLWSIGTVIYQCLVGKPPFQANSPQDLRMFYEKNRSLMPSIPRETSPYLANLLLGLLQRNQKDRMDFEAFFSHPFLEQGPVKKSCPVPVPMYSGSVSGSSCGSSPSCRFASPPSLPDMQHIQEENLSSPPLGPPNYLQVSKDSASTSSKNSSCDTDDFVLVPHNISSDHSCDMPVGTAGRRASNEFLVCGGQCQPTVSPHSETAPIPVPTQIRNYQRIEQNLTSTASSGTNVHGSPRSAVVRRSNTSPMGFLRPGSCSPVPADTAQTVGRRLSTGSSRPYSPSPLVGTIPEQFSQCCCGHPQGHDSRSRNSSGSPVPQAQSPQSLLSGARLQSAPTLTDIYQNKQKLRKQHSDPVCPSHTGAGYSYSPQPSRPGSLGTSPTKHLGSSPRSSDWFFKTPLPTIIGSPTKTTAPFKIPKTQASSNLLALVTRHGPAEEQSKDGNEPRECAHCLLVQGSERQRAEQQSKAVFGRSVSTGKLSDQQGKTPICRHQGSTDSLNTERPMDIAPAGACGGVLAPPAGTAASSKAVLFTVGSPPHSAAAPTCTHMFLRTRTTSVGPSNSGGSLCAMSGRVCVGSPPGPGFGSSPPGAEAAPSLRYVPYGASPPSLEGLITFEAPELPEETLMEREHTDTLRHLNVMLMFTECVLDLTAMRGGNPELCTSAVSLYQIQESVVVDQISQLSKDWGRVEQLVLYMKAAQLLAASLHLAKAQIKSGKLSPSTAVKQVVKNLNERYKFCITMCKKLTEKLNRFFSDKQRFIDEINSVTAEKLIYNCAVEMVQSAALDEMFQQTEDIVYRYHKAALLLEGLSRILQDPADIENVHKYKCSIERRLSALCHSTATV

SMILES	test	conditions	measurement	value
C=CC(=O)N1CCC([C@@H]2CCNc3c(C(N)=O)c(-c4ccc(Oc5ccccc5)cc4)nn32)CC1	enzyme activity, inhibitor	1 µM	inhibition	8%
N#Cc1ccc(NC(=O)Nc2ccccc2)cc1	cell-free assay, competition with immobilised ligand	25 µM	remaining binding	86%
CN1CCN(C(=O)c2ccc(NC(=O)Nc3ccc(N(C)c4ccnc(Nc5ccc(CS(C)(=O)=O)cc5)n4)cc3)cc2)CC1	binding	1 µM	remaining binding	78%
C=CC(=O)N1CCC[C@@H](n2nc(-c3ccc(Oc4ccccc4)cc3)c3c(N)ncnc32)C1	enzyme activity, inhibitor	1 µM	inhibition	13%
CCCCC(=O)Nc1ccc(-c2ccc3ncn(CCC)c(=O)c3c2)cn1	binding, competition with immobilised ligand	0.5 µM	remaining binding	100%
Cc1ccc(NC(=O)c2ccnc(C(F)(F)F)c2)cc1-c1cc(OCCO)nc(N2CCOCC2)c1	binding	1 µM	remaining binding	100%
COc1ccc2oc(-c3ccc4nc(N)oc4c3)c/c(=N\c3ccccc3NC(=O)CCN)c2c1	binding	1 µM	remaining binding	106%
C#Cc1cc(-c2cc(Nc3nc(N[C@@H](C)c4ccc(F)cn4)ncc3Cl)n[nH]2)ccc1C=O	enzyme activity, inhibitor	0.2 µM	inhibition	5.21%
